Compound activity deposited in PubChem by The Scripps Research Institute Molecular Screening Center.
zfTRPN1 agonist: zebrafish TRPN1 (NompC) channel agonism; HEK293 zebrafish TRPN1-YFP, Fluo-8 calcium fluorescence; 100% = response to 87 µM carbachol; activation, % at 3 µM; hit rate 0.18% among 220,000; AID 1424;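 active means activation above its plate's cutoff, the mean activation of test wells on that plate plus 3 SD, cut at about 19% in these data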
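Material: zebrafish TRPN1-YFP in HEK293 cells. Doses: one dose of 3 µM, 0.3% DMSO. Incubation: dye 1 h 37 °C plus 30 min RT. Measured by: intracellular calcium fluorescence with Fluo-8.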
CHO-K1 Ca PAM: nonselective activator or artifact in parental CHO-K1 calcium assay. ATP EC20, Fluo-8 calcium fluorescence; 0% at ATP EC20, 100% at ATP max. activation, % at 3 µM. hit rate 0.02% among 360,000;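 active means activation above the run cutoff, the mean activation of all test compounds plus 3 SD, cut at about 40% in these data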;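 further: peak over basal fluorescence ratio in a 140 s read after ATP addition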
CHO-K1 Ca antag: nonselective inhibitor or artifact in parental CHO-K1 cells; ATP-induced calcium, Fluo-8 fluorescence; inhibition, % at 3 µM; hit rate 0.6% among 360,000; AID 602250;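 active means inhibition above a per-plate cutoff, the plate's mean sample inhibition plus 3 SD, cut at about 24% in these data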
M1 ag parental: nonselective activator or artifact in parental CHO-K1 cells. Fluo-8 calcium fluorescence; scaled to maximal ATP response, vehicle zero. activation, % at 3 µM. hit rate 0.48% among 360,000. AID 602248; in the data active means activation above about 15%;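 further: untransfected CHO-K1 host cells lacking M1 receptor as counterscreen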
TRPML3 agonist: activates the human TRPML3 channel. activation, % at 3 µM. HEK293 TRPML3-YFP, Fluo-8 calcium fluorescence; 100% = the carbachol control signal. Q8TDD5. hit rate 0.29% among 220,000;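 active means activation above its plate's cutoff, the mean activation of the plate's test wells plus 3 SD, cut at about 12% in these data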
Target sequence (Q8TDD5 whole entry, looked up): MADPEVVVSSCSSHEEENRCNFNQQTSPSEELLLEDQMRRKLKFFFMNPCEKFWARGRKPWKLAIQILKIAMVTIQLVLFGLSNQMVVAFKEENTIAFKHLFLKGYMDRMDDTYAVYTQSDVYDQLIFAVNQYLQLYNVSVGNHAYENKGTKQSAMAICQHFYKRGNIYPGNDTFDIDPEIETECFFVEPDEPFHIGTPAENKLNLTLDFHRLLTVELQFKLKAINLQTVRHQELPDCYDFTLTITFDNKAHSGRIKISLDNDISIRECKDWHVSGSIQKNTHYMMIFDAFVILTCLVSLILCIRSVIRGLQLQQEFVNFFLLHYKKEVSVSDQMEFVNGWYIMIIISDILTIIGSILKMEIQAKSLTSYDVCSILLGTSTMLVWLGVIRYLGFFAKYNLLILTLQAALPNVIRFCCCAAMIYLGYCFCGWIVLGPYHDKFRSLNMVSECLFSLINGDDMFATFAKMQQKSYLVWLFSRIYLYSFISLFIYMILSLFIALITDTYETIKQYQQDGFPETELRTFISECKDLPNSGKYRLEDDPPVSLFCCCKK
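Material: HEK293 cells stably carrying human TRPML3-YFP; compound dosing: single dose, 3 µM final nominal compound, 0.3% DMSO final; incubation: 1-h 37 °C dye load, 5-s basal, 120-s post-compound reads; technique: Fluo-8 intracellular calcium fluorescence, excitation 470-495 nm, emission 515-575 nm; read-out basis: percent activation from peak-to-basal fluorescence ratio, scaled between DMSO and carbachol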
Each line names hits and unclear results; the compound was inactive in the other large screens. A selection: hits, their analogues and other compounds. The true share with any hit is near 1.2%.

O=C(N/N=C1\CCCCc2ccccc21)c1ccccn1	CHO-K1 Ca antag 29
O=C1CCC/C1=C/Nc1cccc(F)c1	none
CN(c1ccccc1)S(=O)(=O)c1cccc(NC(=O)CSc2nncs2)c1	CHO-K1 Ca antag 29
Cc1ccc(NS(=O)(=O)c2ccc(-n3cccn3)cc2)nc1	CHO-K1 Ca antag 31 (no result: zfTRPN1 agonist, TRPML3 agonist)
CCOC1=C2[C@@H](CN(S(=O)(=O)c3ccc(C)cc3)[C@H]2c2ccc(CC)cc2)[C@H]2C(=O)N(c3ccccc3)C(=O)[C@H]2C1	none (no result: zfTRPN1 agonist, TRPML3 agonist)
Cc1cc2c(NC(=O)Nc3ccc(C(F)(F)F)cc3)cccc2nn1	CHO-K1 Ca antag 32
O=C(NC1CC1)c1ccc2nc([C@@H]3O[C@H](CO)[C@H](O)[C@H](O)[C@H]3O)[nH]c2c1	none (no result: zfTRPN1 agonist, TRPML3 agonist)
COC(=O)c1cc(S(=O)(=O)N2CCN(c3ccc(F)cc3)CC2)cn1C	M1 ag parental 20 (no result: zfTRPN1 agonist, TRPML3 agonist)
COc1cc(Nc2ccn3nc(-c4ccccc4Cl)cc3n2)cc(OC)c1OC	none (no result: zfTRPN1 agonist, TRPML3 agonist)
COc1cc(C=C2C(=O)C=CC2=O)ccc1O	CHO-K1 Ca PAM 43 (no result: zfTRPN1 agonist, TRPML3 agonist)
CN(C)c1cccc(C(=O)OCC(=O)Nc2ccccc2Sc2ccccc2)c1	CHO-K1 Ca antag 31
O=C(Nc1ccccc1N1CCN(C(=O)c2ccc(Cl)cc2)CC1)c1ccc(Br)cc1	CHO-K1 Ca antag 27
O=c1c2ccccc2nc(/C=C/c2cccc([N+](=O)[O-])c2)n1CCCO	CHO-K1 Ca antag 28
Cc1ccc(N/N=C/c2cccnc2)cc1	none
CN(c1ccc(F)cc1)S(=O)(=O)c1ccc(Cl)c(C(=O)Nc2ccncc2)c1	CHO-K1 Ca antag 34 (no result: zfTRPN1 agonist, TRPML3 agonist)
CCc1cc(C(=O)Nc2cc(Cl)ccc2N2CCN(C)CC2)sc1C	CHO-K1 Ca antag 28 (no result: zfTRPN1 agonist, TRPML3 agonist)
CCC(CC)C(=O)N(C)c1c(C)nc2c(OCc3ccc(F)c(F)c3)cccn12	none (no result: zfTRPN1 agonist, TRPML3 agonist)
CCOC(=O)Cn1nc(C)c(NC(=O)CCc2ccccc2)c1C	none
C=CCc1ccccc1OCCNCCCOC	CHO-K1 Ca antag 24
COc1ccc(CCn2nnnc2CN2CCN(C(=O)c3ccco3)CC2)cc1OC	CHO-K1 Ca antag 24
Cc1c(OC(C)C(=O)NCc2cccnc2)ccc2c3c(c(=O)oc12)CCCC3 (centres undefined)	CHO-K1 Ca antag 58 (no result: zfTRPN1 agonist, TRPML3 agonist)
CC(O)(c1ccc(F)c(F)c1)c1nc(-c2cc(F)cc(F)c2)cs1 (centres undefined)	none (no result: zfTRPN1 agonist, TRPML3 agonist)
CCOC(=O)c1cn(Cc2ccccc2)c(C(=O)OC(C)(C)C)c1O	M1 ag parental 44 (no result: zfTRPN1 agonist, TRPML3 agonist)
Cc1sc2ncnc(NCCCN3CCCC3=O)c2c1C	M1 ag parental 18
COc1ccc(CNC(=O)Cn2cc([N+](=O)[O-])cn2)cc1	CHO-K1 Ca antag 57 (no result: zfTRPN1 agonist, TRPML3 agonist)
N#Cc1nc(-c2ccccc2Cl)oc1NCC1CCCO1 (centres undefined)	CHO-K1 Ca antag 25
C#Cc1ccc(CN2CCC(C(=O)Nc3ccc(Oc4ccccc4)nc3)CC2)cc1	none (no result: zfTRPN1 agonist, TRPML3 agonist)
CCN1C(=O)c2ccccc2S(=O)c2ccc(C(=O)N3CCOCC3)cc21 (centres undefined)	M1 ag parental 18
COC(=O)c1cc(=O)nc(NN=C2c3ccccc3-c3ccccc32)s1	none (no result: zfTRPN1 agonist, TRPML3 agonist)
CC(C)(C)NC(=O)C(c1ccc(F)cc1)N(CCc1ccccc1)C(=O)c1ccn[nH]1 (centres undefined)	M1 ag parental 15
O=C(c1[nH]ncc1-c1ccccc1)C1CO1 (centres undefined)	M1 ag parental 19
COC(=O)[C@]12CCCCC=C1N(Cc1ccc(Cl)cc1Cl)C(=O)[C@H](CC(=O)N1CCCC1)C2	none (no result: zfTRPN1 agonist, TRPML3 agonist)
O=C(Nc1ccccc1N1CCN(C(=O)c2ccccc2)CC1)c1ccc(Cl)cc1	none
CCOC(=O)c1[nH]c2ccc(C)cc2c1N	none
O=C(NCc1ccncc1)C(=O)NCc1ccncc1	none
Cc1c(OCC(=O)NCc2cccnc2)ccc2c3c(c(=O)oc12)CCCC3	none (no result: zfTRPN1 agonist, TRPML3 agonist)
NC(=O)c1cc2ccc(O)cc2oc1=Nc1ccccc1	CHO-K1 Ca antag 24
Cc1ccc(S(=O)(=O)Nc2ccc(Nc3ccccc3)cc2)cc1	none (no result: zfTRPN1 agonist, TRPML3 agonist)
Clc1ccccc1CNCc1ccc2c(c1)OCO2	none (no result: zfTRPN1 agonist, TRPML3 agonist)
Cc1ccccc1Cn1c(C)c(C(=O)NCC(C)C)sc1=O	none (no result: zfTRPN1 agonist, TRPML3 agonist)
Cc1ccc(S(=O)(=O)CCC(=O)NCCN2C(=O)S/C(=C\c3ccccc3)C2=O)cc1	M1 ag parental 19
CCOC(=O)c1cn(Cc2ccccc2)c2cc(C)nn2c1=O	none
COc1cccc(NS(=O)(=O)c2ccc(-n3cccn3)cc2)c1	M1 ag parental 16 (no result: zfTRPN1 agonist, TRPML3 agonist)
COc1ccc(CC(=O)NC(C)c2nnc(SCC(=O)c3ccc(Br)cc3)n2C)cc1 (centres undefined)	none
N#CCC1(O)C(=O)N(Cc2ccccc2)c2ccccc21 (centres undefined)	none (no result: zfTRPN1 agonist, TRPML3 agonist)
COc1ccccc1N(CC(=O)NC(C)(C)C)S(=O)(=O)c1cccs1	zfTRPN1 agonist 42
COc1ccc(S(=O)(=O)NC(=O)C2(C)CCN2C(=O)C2(c3ccc(Cl)cc3)CCC2)cc1 (centres undefined)	none (no result: zfTRPN1 agonist, TRPML3 agonist)
Nc1c(C(=O)O)sc2nc3c(cc12)CCCC3	M1 ag parental 16
CCCS(=O)(=O)NC(=O)C1(C)CCN(C(=O)c2ccc3ccccc3n2)C1 (centres undefined)	none (no result: zfTRPN1 agonist, TRPML3 agonist)
CCOc1ccc(S(=O)(=O)N2CCCCC2)c2ccccc12	TRPML3 agonist 62
CC1=C(C(=O)N2CCCCCC2)CC(CC(=O)NC2CCCCC2)C(=O)N1Cc1ccc(F)cc1 (centres undefined)	none (no result: zfTRPN1 agonist, TRPML3 agonist)
O=C1CCCC/C1=C/Nc1ccc2c(c1)OCO2	CHO-K1 Ca antag 29
Cc1cc2nc(-c3ccccc3)c(Cc3ccccc3)n2c(C)c1Br	none (no result: zfTRPN1 agonist, TRPML3 agonist)
c1ccc(CCNc2nc3ccccc3n3nnnc23)cc1	none
O=S(=O)(NC1CCCC1)c1ccc(S(=O)(=O)N2CCc3ccccc32)cc1	M1 ag parental 16
N#C/C(=C/c1ccc(N2CCCCC2)o1)C(=O)Nc1ccc(Cl)cc1	zfTRPN1 agonist 28, CHO-K1 Ca antag 36, M1 ag parental 79, TRPML3 agonist 39
Cc1ccccc1C(=O)Oc1cc(N)n(S(C)(=O)=O)n1	CHO-K1 Ca antag 24
Nc1[nH]c(C(=O)c2ccccc2)c(-c2c(F)cccc2F)c1C(=O)c1ccc(Cl)c(Cl)c1	none (no result: zfTRPN1 agonist, TRPML3 agonist)
CCN(CC)C(=O)C1=C(C)N(CCC2=CCCCC2)C(=O)C(CC(=O)NC2CCCC2)C1 (centres undefined)	none (no result: zfTRPN1 agonist, TRPML3 agonist)
CCN(CC)S(=O)(=O)c1ccc(S(=O)(=O)Nc2ccc3c(c2)oc2ccccc23)cc1	CHO-K1 Ca antag 25
O=C(C#Cc1cccc([N+](=O)[O-])c1)c1ccccc1	CHO-K1 Ca antag 27
CC1CC1c1ccc(/C=C(\C#N)C(=O)Nc2ccc(Cl)cc2)o1 (centres undefined)	none
